Screening data (PubChem BioAssay)
The list is not random: actives were taken first. Their share in the collection is about 1.4%.
DNA FID counter = fluorescent intercalator displacement, NS3 helicase counter-screen; DNA fluorescent intercalator displacement, fluorescence; inhibition, % at 7.9 µM; 0.17% of 290,000 active; AID 1845; in the data active = inhibition above about 37%;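 note: higher means more ethidium bromide displaced from hairpin DNA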
PLCg1 inh = inhibitors of human phospholipase C gamma1. P19174. 0.84% of 370,000 active. purified PLC-gamma1, fluorogenic substrate, fluorescence. AID 720700. inhibition, % at 12.2 µM; in the data active = inhibition above about 9.5%
DDE Tn7 FP inh = disrupts Tn7 cyclic peptide binding to fibrin D-Dimer-E complex; P02675; FP displacement of FITC-Tn7 peptide from fibrin DD(E); 0% = median of compound wells per plate; inhibition, % at 8.3 µM; 0.13% of 370,000 active; AID 720508;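 active = inhibition above the mean of compounds falling within the control limits plus 3 SD of them, cut at about 14% in these data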
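system = human fibrin DD(E) protein | quantity = DD(E) 2 µM final | medium = Tris/NaCl/CaCl2 buffer, pH 7.8 | also added = labelled Tn7 tracer, 0.1 µM | compound dosing = single point at 8.3 µM | timing = compound with protein 10 min, then 3 h after probe, room temperature | signal = FP measurement | benchmarks = Aha-Tn7 high control | repeats = one replicate per compound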
PLCb3 inh = PLC-beta3 (human) inhibition, primary screen | Q01970 | Purified PLC-beta3, fluorogenic substrate, fluorescence | 0.18% of 370,000 active | inhibition, % at 12.2 µM
Target sequence (Q01970 whole entry, looked up): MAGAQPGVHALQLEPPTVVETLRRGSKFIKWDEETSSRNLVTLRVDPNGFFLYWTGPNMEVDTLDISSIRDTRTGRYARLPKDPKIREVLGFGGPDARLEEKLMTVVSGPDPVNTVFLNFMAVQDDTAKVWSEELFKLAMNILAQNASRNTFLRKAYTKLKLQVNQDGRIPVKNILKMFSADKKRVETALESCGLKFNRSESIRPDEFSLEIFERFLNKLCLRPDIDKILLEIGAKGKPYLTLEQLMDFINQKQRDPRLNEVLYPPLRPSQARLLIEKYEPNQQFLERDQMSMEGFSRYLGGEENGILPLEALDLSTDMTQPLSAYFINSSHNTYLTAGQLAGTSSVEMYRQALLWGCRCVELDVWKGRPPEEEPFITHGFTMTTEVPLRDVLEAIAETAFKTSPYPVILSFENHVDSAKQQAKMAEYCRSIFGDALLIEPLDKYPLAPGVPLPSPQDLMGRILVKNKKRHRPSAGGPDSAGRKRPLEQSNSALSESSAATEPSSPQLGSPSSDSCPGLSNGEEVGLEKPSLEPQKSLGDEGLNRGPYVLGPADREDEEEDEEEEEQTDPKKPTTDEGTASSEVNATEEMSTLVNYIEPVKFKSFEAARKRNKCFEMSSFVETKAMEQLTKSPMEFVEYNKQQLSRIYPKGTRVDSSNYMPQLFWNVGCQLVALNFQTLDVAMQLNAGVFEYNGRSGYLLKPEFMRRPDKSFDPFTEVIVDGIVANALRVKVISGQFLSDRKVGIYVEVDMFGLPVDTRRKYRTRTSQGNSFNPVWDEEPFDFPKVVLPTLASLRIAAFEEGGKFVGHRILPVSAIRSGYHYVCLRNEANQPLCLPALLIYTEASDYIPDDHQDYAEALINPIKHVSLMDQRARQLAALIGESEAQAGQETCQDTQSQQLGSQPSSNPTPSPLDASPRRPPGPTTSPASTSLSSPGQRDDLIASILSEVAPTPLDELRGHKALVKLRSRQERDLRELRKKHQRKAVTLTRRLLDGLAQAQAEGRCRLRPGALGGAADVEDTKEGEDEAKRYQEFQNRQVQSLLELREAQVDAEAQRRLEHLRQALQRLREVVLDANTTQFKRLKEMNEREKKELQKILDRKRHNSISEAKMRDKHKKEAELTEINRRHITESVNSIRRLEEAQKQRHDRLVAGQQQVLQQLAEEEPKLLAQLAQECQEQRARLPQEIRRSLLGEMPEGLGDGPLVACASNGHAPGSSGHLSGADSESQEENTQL
DDE Tn6 FP inh = disrupts Tn6 cyclic peptide binding to fibrin D-Dimer-E complex | P02675 | Fibrin DD(E) TRITC-Tn6 fluorescence polarization displacement | inhibition, % at 8.3 µM | 0.21% of 370,000 active;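 active = inhibition above a per-campaign cutoff: mean of compounds within control limits plus 3 SD, cut at about 15% in these data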
PLCg1 ctr = PLC-gamma1 inhibition, counter-screen for PLC-beta3 hits. shares compounds with PLCg1 inh. inhibition, % at 12.3 µM. AID 743258. purified PLC-gamma1, fluorogenic substrate, fluorescence. 3.1% of 3,300 active; in the data active = inhibition above about 9.5%
PLCbeta3 conf = confirmation of human PLC-beta3 inhibitors. purified PLC-beta3, fluorogenic substrate fluorescence. AID 743261. shares compounds with PLCg1 inh. inhibition, % at 12.3 µM. 1% of 3,300 active
Numbers stand for hits; n = inactive; x = no result given. Cut-off read from the data, not from the text of the source, unless noted: active = inhibition above about 11%; inactive = the rest.

SMILES | DNA FID counter | PLCg1 inh | DDE Tn7 FP inh | PLCb3 inh | DDE Tn6 FP inh | PLCg1 ctr | PLCbeta3 conf
Nc1[nH]c(C(=O)c2ccc(Br)cc2)c(-c2ccc(Cl)c(Cl)c2)c1C(=O)NCCc1c[nH]c2ccccc12 | x | n | n | n | n | x | x
O=C(CSc1nnnn1-c1ccccc1)NCC1(N2CCOCC2)CCCCC1 | x | n | n | n | n | x | x
O=C(NC(=S)N1CCc2ccccc21)c1ccc(Br)o1 | n | n | n | n | n | x | x
FC(F)(F)c1cc(CO[C@@H]2CCCN[C@@H]2c2ccccc2)cc(C(F)(F)F)c1 | x | 10 | n | n | n | n | n
COc1ccccc1NC(=O)c1cc2c(cc1Cl)N1CCCCCC1=NS2(=O)=O | x | 12 | n | n | n | n | n
Cc1cccc(-n2c(Cc3ccccc3)nnc2SCC(=O)N2CCOCC2)c1 | n | 13.6 | n | n | n | n | n
OC(CN1CCN(c2ncc(C(F)(F)F)cc2Cl)CC1)c1ccccc1 (configuration not stated) | n | 13 | n | n | n | n | n
Cc1ccc(-n2nnnc2SCC(=O)NCC2(N3CCOCC3)CCCCC2)cc1 | x | 9.7 | n | n | n | n | n
C[N+](C)(C)CC/C=C1/c2ccccc2CSc2ccccc21 | n | n | n | n | n | x | x
CCn1ccnc1CN(C)Cc1cn(-c2cccc(C)c2)nc1-c1cccc(F)c1 | n | n | n | n | n | x | x
O=C1CC(NS(=O)(=O)c2ccc([N+](=O)[O-])cc2)CN1c1ccc2c(c1)OCCO2 (configuration not stated) | x | n | n | n | n | x | x
Cc1cc(N)n(-c2ccc(C(=O)O)cc2)n1 | n | n | n | n | n | x | x
CN(C)S(=O)(=O)c1cccc(NC(=O)CN2C(=O)NC(Cc3ccccc3)C2=O)c1 (configuration not stated) | x | n | n | n | n | x | x
CCOc1ccccc1OCCCC(=O)Nc1ccc(OC)nc1 | n | n | n | n | n | x | x
O=C(CSc1nnnn1-c1ccccc1)Nc1ccc(Cl)cc1 | n | 14.3 | n | n | n | n | n
COc1cc(C=O)ccc1OCCCCOc1ccccc1[N+](=O)[O-] | n | n | n | n | n | x | x
CCCNC(=O)c1cc(C2CCCN(C(=O)c3ccc4ccccc4c3)C2)on1 (configuration not stated) | x | n | n | n | n | x | x
CC(C)Oc1ccc(C(=O)Nc2ccc([N+](=O)[O-])cc2)cc1 | n | 10.0 | n | n | n | n | n
COc1cc(CN2CCC(C)CC2)ccc1OCc1ccccc1 | n | 15 | n | n | n | n | n
C[C@]1(O)CC(=O)C=C[C@H]1Nc1ccccc1 | x | 17.1 | n | n | n | n | n
Cc1cc(C(F)F)n2nc(C(=O)Nc3ccc(S(=O)(=O)N4CCCCCC4)cc3)nc2n1 | n | 9.9 | n | n | n | n | n
C=CCn1c(=O)c2c(C)c(C)sc2n2c(Nc3ccc(OC)cc3)nnc12 | n | n | n | n | n | x | x
CCn1c(SCC(=O)c2ccccc2)nc2c(c1=O)SC(C)C2 (configuration not stated) | n | 11.5 | n | n | n | n | n
Cc1cccc(C(=O)N2CCN(c3ccc([N+](=O)[O-])c(NCc4ccco4)c3)CC2)c1 | n | 9.5 | n | n | n | n | n
O=C(Nc1ccccc1)C1CCCCC1 | n | n | n | n | n | x | x
SMILES | DNA FID counter | PLCg1 inh | DDE Tn7 FP inh | PLCb3 inh | DDE Tn6 FP inh | PLCg1 ctr | PLCbeta3 conf
O=C(c1ccc2snnc2c1)N1CCN(c2ccccn2)CC1 | n | 14.9 | n | n | n | n | n
Cc1ccccc1CN1CCN(C(=O)[C@H]2O[C@@H](n3ccc(=O)[nH]c3=O)[C@H](O)[C@@H]2O)CC1 | x | n | n | n | n | x | x
O=c1c(Cl)c(NCC2CCCO2)cnn1C12CC3CC(CC(C3)C1)C2 (configuration not stated) | n | 12 | n | n | n | n | n
c1ccc(-c2ccccc2OCCCCN2CCCCC2)cc1 | n | n | n | n | n | x | x
O=C(CSc1nnnn1-c1ccccc1)Nc1ccc(Cl)cn1 | n | n | n | n | n | x | x
Cc1sc(NC(=O)CCC(=O)O)c(C#N)c1C | n | 10.7 | n | n | n | n | n
NS(=O)(=O)c1ccc(CCNC(=O)CCCCCNc2nc(=S)[nH]c3ccccc23)cc1 | n | 10.3 | n | n | n | n | n
COc1ccc(NC(=O)CN(C)C(=O)C2CC(=O)N(Cc3ccc(C)cc3)C2)cc1 (configuration not stated) | x | 12 | n | n | n | n | n
CCN(CC)S(=O)(=O)c1cccc(-c2nnc(SCC(N)=O)n2CCc2ccccc2)c1 | n | 12 | n | n | n | n | n
CSc1nc2c(c(C(F)(F)F)n1)CC(C)CC2 (configuration not stated) | n | 9.6 | n | n | n | n | n
O=C(O)c1cccc(NC(=S)N/N=C/c2cccnc2)c1 | n | n | n | n | n | x | x
COc1ccc(C(=O)OCC(=O)NC2CC2)cc1S(=O)(=O)N1CCOCC1 | n | 9.6 | n | n | n | n | n
O=C(Nc1nc(-c2ccc3ccccc3c2)cs1)c1ccc(N2C(=O)CCC2=O)cc1 | n | n | n | n | n | x | x
CN1CCN(c2nc(-c3ccccc3)c3cc(Cl)ccc3n2)CC1 | n | n | n | n | n | x | x
O=C(NCCn1cccn1)C1CCC(=O)N(CC2CCCCC2)C1 (configuration not stated) | n | n | n | n | n | x | x
CC(Oc1ccccc1)C(=O)Nc1cccc(NC(=O)c2ccco2)c1 (configuration not stated) | n | 11 | n | n | n | n | n
COc1ccc2sc(C)nc2c1NC(C)=O | n | 11.8 | n | n | n | n | n
S=C1NNC2(NN1)C1CC3CC(C1)CC2C3 | n | n | n | n | n | x | x
O=C(NC1CCS(=O)(=O)C1)c1ccccc1C(=O)c1ccccc1 (configuration not stated) | n | n | n | n | n | x | x
COc1ccc(NS(=O)(=O)c2ccc(S(=O)(=O)N3CCCC3)cc2)cc1Cl | n | 15 | n | n | n | n | n
CC(=O)Nc1ccc(-c2nn[nH]n2)cc1 | n | n | n | n | n | x | x
CC(C)c1cc(C(=O)NC2CCCCC2)no1 | n | n | n | n | n | x | x
O=C(Nc1ncccn1)C1CCCCC1 | n | 10.7 | n | n | n | n | n
CSCC(=O)NC1CCCc2c1cnn2-c1cc(F)cc(F)c1 (configuration not stated) | n | n | n | n | n | x | x
